The source of these data is ChEMBL document CHEMBL4270638, “Sulfonyl-containing phenyl-pyrrolyl pentane analogues: Novel non-secosteroidal vitamin D receptor modulators with favorable physicochemical properties, pharmacokinetic properties and anti-tumor activity” (Eur J Med Chem, 2018).

Structures are written as SMILES. Activity calls are given as the source filed them. The rule behind the calls is not given here.

Series [1] has as its system MCF7. Kind of series: Cell cycle arrest in human MCF7 cells expressing scrambled siRNA assessed as accumulation at G0/G1 phase at 1 uM after 24 hrs by propidium iodide staining based flow cytometry (reference value: 49.28%). The class given is functional.
The test system of series [2] is MCF7. Kind of series: Cell cycle arrest in human MCF7 cells expressing scrambled siRNA assessed as accumulation at G2/M phase at 1 uM after 24 hrs by propidium iodide staining based flow cytometry (reference value: 19.6%). It is filed as functional.
The test system of series [3] is MCF7. The series is described as follows: Cell cycle arrest in human MCF7 cells expressing scrambled siRNA assessed as accumulation at S phase at 1 uM after 24 hrs by propidium iodide staining based flow cytometry (reference value: 29.79%). The class given is functional.
In series [4] the test system is MCF7. Kind of series: Cell cycle arrest in human MCF7 cells expressing VDR siRNA assessed as accumulation at G0/G1 phase at 1 uM after 24 hrs by propidium iodide staining based flow cytometry (reference value: 49.17%). It is filed as functional.
Series [5] deals with MCF7. Kind of series: Cell cycle arrest in human MCF7 cells expressing VDR siRNA assessed as accumulation at G2/M phase at 1 uM after 24 hrs by propidium iodide staining based flow cytometry (reference value: 17.57%). The class given is functional.
Series [6] deals with MCF7. Kind of series: Cell cycle arrest in human MCF7 cells expressing VDR siRNA assessed as accumulation at S phase at 1 uM after 24 hrs by propidium iodide staining based flow cytometry (reference value: 32%). The class given is functional.
Series [7] deals with MCF7. The series is described as follows: Induction of apoptosis in human MCF7 cells expressing scrambled siRNA assessed as live cells at 1 uM after 24 hrs by Annexin-V-FITC/propidium iodide staining based flow cytometry (reference value: 97.93%). The class given is functional.
The subject of series [8] is MCF7. Kind of series: Induction of apoptosis in human MCF7 cells expressing scrambled siRNA assessed as early apoptotic cells at 1 uM after 24 hrs by Annexin-V-FITC/propidium iodide staining based flow cytometry (reference value: 0.93%). It is filed as functional.
Series [9] relates to MCF7. The series is described as follows: Induction of apoptosis in human MCF7 cells expressing scrambled siRNA assessed as late apoptotic cells at 1 uM after 24 hrs by Annexin-V-FITC/propidium iodide staining based flow cytometry (reference value: 0.98%). It is filed as functional.
Series [10] concerns MCF7. Kind of series: Induction of apoptosis in human MCF7 cells expressing scrambled siRNA assessed as necrotic cells at 1 uM after 24 hrs by Annexin-V-FITC/propidium iodide staining based flow cytometry (reference value: 0.16%). It is filed as functional.
Series [11] has as its system MCF7. Kind of series: Induction of apoptosis in human MCF7 cells expressing VDR siRNA assessed as live cells at 1 uM after 24 hrs by Annexin-V-FITC/propidium iodide staining based flow cytometry (reference value: 98.35%). It is filed as functional.
For series [12], the system named is MCF7. Kind of series: Induction of apoptosis in human MCF7 cells expressing VDR siRNA assessed as early apoptotic cells at 1 uM after 24 hrs by Annexin-V-FITC/propidium iodide staining based flow cytometry (reference value: 0.49%). The class given is functional.
Series [13] has as its system MCF7. The series is described as follows: Induction of apoptosis in human MCF7 cells expressing VDR siRNA assessed as late apoptotic cells at 1 uM after 24 hrs by Annexin-V-FITC/propidium iodide staining based flow cytometry (reference value: 1.01%). It is filed as functional.
Series [14] deals with MCF7. The series is described as follows: Induction of apoptosis in human MCF7 cells expressing VDR siRNA assessed as necrotic cells at 1 uM after 24 hrs by Annexin-V-FITC/propidium iodide staining based flow cytometry (reference value: 0.15%). The class given is functional.
For series [15], the system named is MCF7. The series is described as follows: Antitumor activity against human MCF7 cells xenografted in Balb/c nude mouse assessed as increase in p21 expression at […], ip administered three times a week for three weeks starting from day 7 after tumor cell inoculation by immunohistochemical analysis. The class given is functional, organism-based. Put shortly:
(§1)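 Orthotopic MCF-7 fat-pad xenografts in nude mice, as above. Dosing ip three times weekly for three weeks. Tumours fixed 24 h in 4% neutral buffered paraformaldehyde, paraffin-embedded and cut at 5 µm. Sections dewaxed with antigen retrieval, peroxidase quenched with 3% H2O2 for 10 min, then immunostained for p21, p27 and Bax.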

Series [16] relates to MCF7. The series is described as follows: Antitumor activity against human MCF7 cells xenografted in Balb/c nude mouse assessed as increase in p27 expression at […], ip administered three times a week for three weeks starting from day 7 after tumor cell inoculation by immunohistochemical analysis. The class given is functional, organism-based. Put shortly: as §1
In series [17] the test system is MCF7. Kind of series: Antitumor activity against human MCF7 cells xenografted in Balb/c nude mouse assessed as increase in Bax expression at […], ip administered three times a week for three weeks starting from day 7 after tumor cell inoculation by immunohistochemical analysis. The class given is functional, organism-based. Put shortly:
as §1

Series [18] relates to Mus musculus. The series is described as follows: Hypercalcemic effect in Balb/c nude mouse xenografted with human MCF7 cells assessed as effect on serum calcium level at 0.5 ug/kg, ip administered three times a week for three weeks starting from day 7 after tumor cell inoculation measured on day 27 (reference value: 0.6 umol/ml). As to conditions: in vivo.
In series [19] the test system is Mus musculus. Kind of series: Hypercalcemic effect in Balb/c nude mouse xenografted with human MCF7 cells assessed as effect on serum calcium level at 0.5 ug/kg, ip administered three times a week for three weeks starting from day 7 after tumor cell inoculation measured on day 17 during compound dosing (reference value: 0.6 umol/ml). The settings on record: in vivo.

With `C=C1/C(=C\C=C2/CCC[C@]3(C)[C@@H]([C@H](C)CCCC(C)(C)O)CC[C@@H]23)C[C@@H](O)C[C@@H]1O` [CALCITRIOL], the Activity with MCF7 [1] is recorded as 55.16%; with MCF7 [2] it was 13.4%; in the series on MCF7 [3], 30.32%; in the series with MCF7 [4], 51.38%; with MCF7 [5], 17.15%; in the series with MCF7 [6], 30.33%. Besides, the Activity is given as 95% with MCF7 [7]; 1.29% in the series on MCF7 [8]; 3.38% in the series with MCF7 [9]; 0.33% in the series on MCF7 [10]; 97.25% with MCF7 [11]; 0.84% in the series with MCF7 [12]. The Activity in the series with MCF7 [13] was 1.49%; in the series with MCF7 [14], 0.42%; in the series with Mus musculus [18], 0.61 µmol/mL; in the series on Mus musculus [19], 0.6 µmol/mL. For the same molecule, the outcome in the series on MCF7 [15], in the series with MCF7 [16] and in the series with MCF7 [17] was Active.
